Values without a mark were called inactive. Inconclusive results are not listed. The source made the active and inactive calls.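 How the source made its calls, unless noted: active means inhibition over a set limit, the all-compound mean plus 3 SD, in both replicate runs; inconclusive means over that limit in just one replicate run; inactive means at or under that limit in both runs.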
Columns and labels:
[1] = S. cerevisiae growth inhibition in permissive medium (OD615), pilot counter-assay for S. cerevisiae lifespan shortening project, permissive growth control (AID 705;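 active means growth inhibition above 25% in both replicates, a cutoff set 3 SD above the mean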); conditions: OD615, 24 h, at 10 µM, stronger effect = higher value
Procedure, shortened: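 System – S. cerevisiae with engineered DeaD lifespan system · Buffer or medium – SC raffinose/galactose permissive medium · Schedule – cells pre-grown 4 h, then 24 h compound exposure, 30 °C humidified · Technique – culture turbidity as optical density at 615 nm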

[2] = S. cerevisiae growth inhibition in restrictive medium, OD615, pilot screen, restrictive growth control, yeast lifespan reduction project (AID 706;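 active means growth inhibition above a set limit, 3 SD over mean compound inhibition, in both replicates, cut at about 43% in these data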;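 further: modified DeaD lifespan yeast strain shifted to restrictive glucose medium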); conditions: OD615, 48 h, at 10 µM, stronger effect = higher value
Procedure, shortened: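 Material: engineered S. cerevisiae DeaD strain / Medium: glucose-based CSMM-D restrictive medium / Compound: single dose of 10 µM compound final, 0.25% DMSO / Timing: 4 h pre-incubation, 48 h exposure at 30 °C / Technique: OD615 absorbance reading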

[3] = doxorubicin toxicity protection in MRP-1 cells – H69AR cells, CellTiter-Glo, duplicate, MRP-1 activator project, pilot screen (AID 807;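 active means viability increase at or above a cutoff of the median across tested compounds plus 3 SD, cut at about 8.5% in these data, passing the limit was not always enough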;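 further: compound pretreatment 18-22 h then 72 h combined with doxorubicin; 0% = doxorubicin alone and 100% = vehicle without doxorubicin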); conditions: H69AR viability with doxorubicin, CellTiter-Glo luminescence; at 10 µM; stronger effect = higher value
[4] = viability of HCT116 without oncogenic beta-catenin – human colon tumor cells, pilot screen (AID 823;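 active means cell viability at or below a set limit in both duplicate runs, the limit being the all-compound median minus 4 SD, cut at about 23% in these data, passing the limit was not always enough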;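 further: 0% = wells killed by 20 µM Hyamine and 100% = untreated DMSO cell wells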); conditions: HCT116 beta-catenin knockout viability, CellTiter-Glo, 60 h; at 10 µM; stronger effect = lower value
[5] = viability of PTEN-null HCT116 cells – cell-based, HCT116 clonal line, CellTiter-Glo, pilot screen (AID 824;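 active means viability at or below 27.92% in each of two runs, the all-compound median minus 4 SD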;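 further: 0% = 20 µM Hyamine control and 100% = vehicle cell control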); conditions: HCT116 PTEN-deleted viability, 60 h, at 10 µM, stronger effect = lower value
[6] = RAM pathway blockade in budding yeast – dse1pr::URA3 reporter, 5-FOA selection, pilot screen (AID 869);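 further: 0% = DMSO wells with no growth and 100% = 10 µM 1-NA-PP1 with full growth; RAM network block rescues cells from 5-FOA so hits raise OD615 growth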; conditions: S. cerevisiae dse1pr::URA3 5-FOA growth, OD615, 2 d; at 10 µM; stronger effect = higher value; strain carries analog-sensitive mutant Cbk1 kinase
[7] = RAM signaling pathway blockade in yeast – S. cerevisiae, Pdr1DBD-CYC8 efflux-inhibited sensitized strain, primary screen (AID 1298;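 active means RAM network inhibition above 8.4% in each of two replicates, 3 SD over the compound average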;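 further: 0% = DMSO untreated cells without growth and 100% = 10 µM 1-NA-PP1 full growth; higher means more yeast growth rescued from 5-FOA killing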); conditions: S. cerevisiae cbk1-as DSE1-URA3 strain, 5-FOA growth OD615, 2 d; at 50 µM; stronger effect = higher value

Row | Structure (SMILES) | growth inhibition [1] [%] | growth inhibition [2] | viability increase [3] [%] | viability [4] | viability [5] | inhibition [6] [%] | RAM network inhibition [7] [%]
1 | CCCNC(=O)CS(=O)Cc1nc(-c2ccc(OC)cc2)oc1C (stereo unspecified) | -5.5 | 19.6% | -2.12 | 97.2% | 93.9% | 1.62 | 3.43
2 | Clc1ccc(-n2ncc3c(N4CCCCCC4)ncnc32)cc1 | 1.26 | -16.7% | -0.56 | 83.5% | 78.5% | -0.14 | 8.42
3 | CC1(C)CC(=O)C(C=NC2CCCCC2)=C(O)C1 | 0.43 | -1.72% | -1.23 | 98.7% | 94.8% | 1.33 | -1.28
4 | O=C(c1ccc(NC2=NC3CS(=O)(=O)CC3S2)cc1)N1CCc2ccccc2C1 (stereo unspecified) | -0.26 | 11.2% | -0.55 | 109% | 106% | 1.67 | 5.69
5 | CCOC(=O)N1CCc2c(sc(NC(=O)c3ccc(S(=O)(=O)N4CCCC4)cc3)c2C#N)C1 | -3.65 | -5.41% | -1.2 | 99.1% | 85% | 2.04 | 5.32
6 | Cc1cc(C)cc(OCC(=O)Nc2cccc(-c3nc4ncccc4o3)c2)c1 | -7.77 | -1.93% | -1.93 | 65.4% | 59.7% | 3.17 | 6.74
7 | CCc1ccc(NC(=O)CSc2nnc(Cn3c(=O)sc4ccccc43)n2C)cc1 | -4.66 | -25.2% | -1.98 | 104% | 97.6% | 2.96 | 8.29
8 | Cc1cccnc1NC(=O)c1c(O)c2ccccc2n(C)c1=O | 3.49 | 11.4% | -3.77 | 92% | 98% | -0.005 | -1.38
9 | CCCCCn1c(=O)[nH]c2c(c1=O)CCC2 | 2.71 | -0.545% | 1.82 | 101% | 100% | -0.56 | 0.26
10 | O=C(Nc1c(C(=O)N2CCCCC2)cnn1-c1ccccc1)c1ccccc1 | -13.8 | -4.25% | -1.28 | 105% | 92% | 1.99 | 2.44
11 | COC(=O)C1=C(N)OC2=C(C(=O)CC(C)(C)C2)C1c1cccnc1 (stereo unspecified) | -3.42 | -15.1% | -1.92 | 95.4% | 90.4% | 0.305 | 2.43
12 | O=C(Nc1nc2ccccc2n1CCN1CCCC1)c1ccc(Cl)cc1 | -9.21 | -13.3% | -7.07 | 59.9% | 65.7% | -0.07 | 4.6
13 | Cc1cc(C)n2c(SCC#N)nnc2n1 | -13.1 | -13% | 0.04 | 103% | 92.2% | 2.84 | 3.94
14 | CC12CN3CC(C)(CN(C1)C3c1ccc(Br)cc1)C2=O (stereo unspecified) | -1.9 | 3.54% | -2.12 | 95.2% | 96.9% | 0.265 | 0.82
15 | CCSc1nc2c(c(=O)n1-c1ccc(F)cc1)SCC2 | -7.3 | -6.39% | -2.75 | 89.2% | 94.2% | 1.18 | -0.35
16 | CCCCn1c(NC(=O)c2ccccc2)nc2ccccc21 | 8.39 | -7.56% | -3.95 | 22.1% (active) | 18.3% (active) | -0.145 | 3.88
17 | COc1cccc(C2NC(CCSC)(C(=O)O)C3C(=O)N(C(C)C)C(=O)C23)c1O (stereo unspecified) | -1.2 | 8% | 0.13 | 95% | 97.2% | 1.93 | -1.51

Row | Structure (SMILES) | growth inhibition [1] [%] | growth inhibition [2] | viability increase [3] [%] | viability [4] | viability [5] | inhibition [6] [%] | RAM network inhibition [7] [%]
18 | O=C(Nc1nc2cc3c(cc2s1)OCO3)C1=COCCO1 | -9.14 | -31.3% | -6.84 | 45.8% | 41.3% | 1.75 | 5.3
19 | Cc1ccc(C)c(Nc2ncnc3nc[nH]c23)c1 | -3.29 | 0.02% | -1.34 | 103% | 103% | 1.55 | 2.66
20 | CN1CCN(CCCNC(=O)c2cc3c(=O)n(C)c4ccccc4c3s2)CC1 | 0.78 | -4.68% | -7.62 | 53.1% | 45.6% | 0.835 | 1.14
21 | CCCSc1n[nH]c(NC(C)=O)n1 | -9.97 | 7.95% | -0.65 | 98.6% | 101% | 2.27 | 2.41
22 | Cc1cnc(C(=O)OCC(=O)Nc2cccc(Cl)c2)cn1 | -0.055 | 1.48% | -3.1 | 92.5% | 92.3% | 0.405 | 0.67
23 | COc1ccc(N(CC(=O)N2CCN(C)CC2)S(C)(=O)=O)cc1OC | -12 | -9.76% | -0.37 | 90.8% | 97.5% | 0.64 | 6.2
24 | CN1CCN(c2ccccc2NC(=O)C(Cc2ccccc2)n2cccc2)CC1 (stereo unspecified) | -7.49 | -4.39% | -7.39 | 55.6% | 59.3% | 2.68 | 4.23
25 | CC(C)Sc1nc(SCC(=O)NCc2ccco2)c2c3c(sc2n1)COC(C)(C)C3 | -10.2 | -10.9% | -3.75 | 83.2% | 86.2% | 0.615 | 11.6
26 | Cc1ccc(Nc2nc(N3CCOCC3)nc(N3CCOCC3)n2)cc1 | -16.7 | -7.55% | -2.57 | 64.2% | 65.7% | 1.06 | 2.07
27 | O=C(O)CSc1cccc2cccnc12 | 15.6 | 44.6% (active) | -0.24 | 96.5% | 102% | 1.17 | 1.05
28 | CCc1ccccc1S(=O)(=O)Cc1ccc(C(=O)NCc2ccc3c(c2)OCO3)o1 | -12 | -13.8% | -2.5 | 95.7% | 91.1% | 1.87 | 7.83
29 | NC(=O)c1ccsc1NC(=O)c1ccc(S(=O)(=O)N2CCCCC2)cc1 | -4.08 | -4.94% | -0.57 | 71.9% | 58.3% | 1.47 | 2.41
30 | Cc1cc2ncn(CC(O)COC3CCCCC3)c2cc1C (stereo unspecified) | -8.15 | -2.2% | -2.98 | 89.9% | 90.3% | 1.75 | 4.21
31 | CCOC(=O)C1CCCN(C(=O)c2cn(CC)c3ccc(S(=O)(=O)N(C)C)cc3c2=O)C1 (stereo unspecified) | -5.92 | -15.5% | -0.67 | 108% | 102% | 0.85 | 0.1
32 | Cc1nn(C)c(C)c1S(=O)(=O)N(CC(=O)Nc1ccccn1)c1ccc(C(C)C)cc1 | -2.97 | -15.5% | -1.21 | 80.1% | 82.2% | 2 | -0.48
33 | CCCCCC(C)n1[nH]c(=O)c2c(C)cc(C)nc21 (stereo unspecified) | -6.7 | 17.6% | -3.27 | 97.6% | 96.2% | 0.47 | 0.57

Reference: PubChem BioAssay
